Measured values of several laboratories.
Target: Epithelial discoidin domain-containing receptor 1 (DDR1, Homo sapiens, UniProt Q08345)

COc1cc(Cl)c(C(=O)N[C@@H](CN[C@H]2CC[C@@H](N)CC2)Cc2ccc(C#N)cc2)cc1-c1ccc(CN[C@H](C)c2ccc(C)cc2)o1  remaining activity (enzyme activity, inhibitor; 1 µM): 112%
CN1CC(Oc2cnc(C#N)cc2-c2ccn3nc(NC(=O)C4CC4)cc3c2)C1  inhibition (enzyme activity, inhibitor; 1 µM): 29%
CCOCCn1cc(C(=O)Nc2ccc(-n3nc(-c4cccnc4)cc3C(F)(F)F)cn2)ccc1=O  remaining binding (cell-free assay, competition with immobilised ligand; 1 µM): 69%
Nc1ncnc2occ(-c3ccc(NC(=O)Nc4cc(C(F)(F)F)ccc4F)cc3)c12  remaining signal (cell-free assay; 20 µM): 0.25%
CC/C(=N\NC(=O)NCc1cccc(O)c1)c1ccc(O)c(C)c1O  inhibition (enzyme activity, inhibitor; 0.1 µM): -0.9%
Cc1ccc(NC(=O)c2ccc(C)c(C(F)(F)F)c2)cc1C#Cc1nn(C2CCC(O)CC2)c2ncnc(N)c12 (centres unmarked)  remaining signal (cell-free assay; 10 µM): -2%
COc1cc2nccc(Oc3ccc(NC(=O)c4c5n(n(-c6ccc(F)cc6)c4=O)CCCC5)cc3)c2cc1OC  inhibition (enzyme activity, inhibitor; 0.1 µM): 42%
Nc1c(C(=O)NCc2ccc(C(=O)NCCCC3CCCCC3)cc2)cnn1-c1ccccc1  remaining binding (binding, competition with immobilised ligand; 1 µM): 43%
C[C@H]1CCN(c2nccc(-c3cnn4ncccc34)n2)C1  remaining binding (binding; 1 µM): 100%
Cc1sc(C(=O)NC2COC2)cc1-n1cc(NC(=O)Nc2c(F)cccc2Cl)cn1  remaining activity (enzyme activity, inhibitor; 10 µM): 83.7%
COCCOc1nc(-c2ccc(Cl)nc2)nc2c1CN(C(=O)c1ncn3ccccc13)CC2  remaining binding (cell-free assay, competition with immobilised ligand; 0.1 µM): 100%
CC(C)(O)[C@H]1CC[C@H](Nc2ccc3ncc(-c4cccc(C(F)(F)F)c4)n3n2)CC1  remaining activity (enzyme activity, inhibitor; 1 µM): 6.32%
O=C(Nc1cnn(-c2csc(C(=O)NC3COC3)c2)c1)Nc1ccccc1Cl  remaining activity (enzyme activity, inhibitor; 5 µM): 98.4%
CNC(=O)c1cc2c(Oc3ccc(NC(=O)C4(C(=O)Nc5ccc(F)cc5)CC4)cc3)ccnc2cc1OC  inhibition (enzyme activity, inhibitor, radiometric; 1 µM): 88%
Cc1cnc(NC2CCOCC2)nc1-n1cnc(C(=O)NC(CN)c2cc(F)cc(Cl)c2)c1 (centres unmarked)  remaining activity (enzyme activity, inhibitor, radiometric; 1 µM): 104%
Cc1cc(NC(=O)c2cccc3cc(-c4cccc5[nH]nc(N)c45)ccc23)ccc1F  activity vs control (enzyme activity, inhibitor; 0.1 µM): 61%
Cc1ccc(C(=O)NCc2ccsc2)cc1C#Cc1cn(C(C)C)c2ncnc(N)c12  activity vs control (enzyme activity, inhibitor; 1 µM): 0%
